Screening data: PubChem, several laboratories
Shown are actives, neighbours in structure and some others; about 12% of the full set was active somewhere.
ABCB1 inh = inhibitors of human ABCB1 transporter, ABCG2 counter-screen; P08183; actives 0.067% (n = 190,000); inhibition, % at 6.6 µM; CCRF-Adr cells, JC-1 efflux, flow cytometry; in the data active = inhibition above about 40%;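 also: 0% = vehicle and 100% = reference inhibitor; higher value means more JC-1 retained so stronger ABCB1 efflux block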
Target sequence (P08183 whole entry, looked up): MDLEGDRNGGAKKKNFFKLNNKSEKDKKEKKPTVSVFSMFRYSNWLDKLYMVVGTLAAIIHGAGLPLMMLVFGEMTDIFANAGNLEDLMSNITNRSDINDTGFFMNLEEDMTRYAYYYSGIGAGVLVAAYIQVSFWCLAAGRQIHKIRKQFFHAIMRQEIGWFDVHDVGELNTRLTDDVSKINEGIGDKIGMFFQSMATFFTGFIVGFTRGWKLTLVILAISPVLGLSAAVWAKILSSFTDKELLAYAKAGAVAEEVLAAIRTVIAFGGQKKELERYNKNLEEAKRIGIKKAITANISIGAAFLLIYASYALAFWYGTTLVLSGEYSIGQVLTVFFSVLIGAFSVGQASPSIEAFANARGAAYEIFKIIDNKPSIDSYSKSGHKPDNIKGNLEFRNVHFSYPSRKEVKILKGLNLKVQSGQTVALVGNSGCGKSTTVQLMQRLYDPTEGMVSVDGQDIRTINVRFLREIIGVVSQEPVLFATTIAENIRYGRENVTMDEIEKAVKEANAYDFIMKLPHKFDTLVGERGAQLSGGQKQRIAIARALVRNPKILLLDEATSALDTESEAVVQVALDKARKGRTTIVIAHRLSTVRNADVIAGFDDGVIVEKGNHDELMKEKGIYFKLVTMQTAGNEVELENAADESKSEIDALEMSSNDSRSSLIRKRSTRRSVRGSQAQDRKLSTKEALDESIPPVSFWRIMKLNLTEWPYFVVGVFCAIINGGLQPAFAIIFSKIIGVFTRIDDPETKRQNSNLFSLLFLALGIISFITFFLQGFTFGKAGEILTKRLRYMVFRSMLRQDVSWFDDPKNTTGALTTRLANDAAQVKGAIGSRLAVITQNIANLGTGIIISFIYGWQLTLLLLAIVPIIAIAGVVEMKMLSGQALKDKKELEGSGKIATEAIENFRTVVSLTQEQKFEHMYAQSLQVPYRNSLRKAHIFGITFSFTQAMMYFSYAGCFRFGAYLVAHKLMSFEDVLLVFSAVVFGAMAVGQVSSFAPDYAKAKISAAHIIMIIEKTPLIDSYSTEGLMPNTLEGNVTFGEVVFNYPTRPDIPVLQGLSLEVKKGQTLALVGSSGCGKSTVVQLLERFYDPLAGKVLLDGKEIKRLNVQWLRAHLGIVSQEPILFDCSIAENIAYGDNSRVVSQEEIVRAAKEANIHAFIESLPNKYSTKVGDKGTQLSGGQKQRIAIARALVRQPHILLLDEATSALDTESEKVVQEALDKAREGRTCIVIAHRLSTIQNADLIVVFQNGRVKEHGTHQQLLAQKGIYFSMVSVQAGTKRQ
WT yeast gro inh = growth inhibition of WT yeast, mitochondrial fusion screen; mitochondrial fusion phenotypic screen, WT strain; inhibition, % at 10 µM; actives 2.1% (n = 190,000); AID 1362; in the data active = inhibition above about 58%; tested in S. cerevisiae
Lmaj promast = Leishmania major promastigote growth inhibition; actives 9% (n = 200,000); Leishmania major promastigotes, resazurin fluorescence viability; inhibition, % at 10 µM; in the data active = inhibition above about 50%;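 also: promastigotes grown with compound for 44 hours at 28 °C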
ABCG2 inh = human ABCG2 inhibition, ABCB1 as counter-screen; IgMXP3 cells, JC-1 efflux, flow cytometry; inhibition, % at 6.6 µM; actives 0.1% (n = 190,000); Q9UNQ0;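 active = inhibition above 80%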;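 also: 0% = DMSO and 100% = nicardipine control wells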
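Assay system – ABCG2 IgMXP3 and barcoded ABCB1 CCRF-Adr cell mix · Input – 3 million cells/mL in well · Reagent – JC-1 fluorescent substrate · Compound – single test compound dose, 6.6 µM final · Timing – 10 min exposure at 25 °C with rotation, no wash · Detection – flow cytometry of retained JC-1 fluorescence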
RAM network inh = yeast RAM network inhibition. S. cerevisiae dse1pr::URA3 reporter, 5-FOA growth OD615, 2 d; analog-sensitive cbk1-as2 kinase mutant strain. inhibition, % at 50 µM. actives 1.8% (n = 190,000). AID 868;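 active = inhibition above a set limit, 3 SD over mean compound inhibition, cut at about 8.4% in these data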;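 also: 0% = DMSO-only wells with no growth and 100% = 10 µM 1-NA-PP1 full growth; inhibition rescues growth on 5-FOA so higher OD means more RAM inhibition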
* = called active by the depositor.

SMILES | ABCB1 inh | WT yeast gro inh | Lmaj promast | ABCG2 inh | RAM network inh
Cc1cccc(NC(=O)Cn2cnc3c(oc4nc5c(cc43)COC(C)(C)C5)c2=O)c1 | -0.3 | -9.8 | 1.9 | 8.8 | 8.5*
Cc1ccc(C(=O)N/C(=C\c2ccc(C(C)C)cc2)C(=O)NCCCN2CCOCC2)cc1 | 0.3 | 4.1 | 66.5* | -1.9 | 1.3
Cc1ccc(-c2nc(-c3cccnc3)sc2CC(=O)Nc2ccc3nc(C)sc3c2)cc1 | 0.1 | 1.6 | 32.8 | -4.3 | 2.9
Cc1[nH]nc2c1C(c1ccsc1C)C(C#N)=C(N)O2 (stereo not drawn) | 1.0 | -0.6 | 77.4* | 1.9 | 1.6
CCOc1ccccc1NC(=O)/C(C#N)=C/c1c(C)nn(-c2ccc(F)cc2)c1Cl | 1.0 | 9.5 | 72.8* | 24.2 | 3.7
Cc1ccc(S(=O)(=O)/N=C(/Nc2ccc3[nH]c(=O)[nH]c3c2)c2ccc(F)cc2)cc1 | 0.8 | -9.5 | -1.2 | 2.6 | 4.6
Fc1ccc(CN(Cc2ccccc2)C(c2cccs2)c2nnnn2C2CCCCC2)cc1 (stereo not drawn) | 0.4 | -1.1 | 18.7 | 0.8 | 7.4
Cc1ccc2nc(-c3ccccc3)c(CC(=O)O)c(C(=O)O)c2c1 | 0.5 | -3.1 | -6.4 | 8.9 | 1.5
c1cn2cc(-c3ccc4c(c3)OCO4)nc2s1 | 0.1 | 78.9* | 0.8 | 1.0 | 1.3
CN(c1ccccc1)S(=O)(=O)c1ccc(NC(=S)NC(=O)c2ccccc2)cc1 | 0.8 | 29.9 | 100.0* | 4.6 | 1.1
Cc1ccc(Cn2c(O)c(N=NC(=S)Nc3ccccc3F)c3cc(S(=O)(=O)N4CCOCC4)ccc32)cc1 | -1.1 | 17.5 | 2.9 | -3.5 | 5.3
CC(Oc1ccc(Cl)cc1)C(=O)NCCCn1ccnc1 (stereo not drawn) | 0.5 | -1.4 | -3.1 | 1.0 | -0.3
O=C(Nc1nc2ccccc2s1)C1CC(=O)N(c2ccc(F)cc2)C1 (stereo not drawn) | 0.2 | 17.1 | -4.0 | 5.4 | 1.0
CN(c1ccccc1)S(=O)(=O)c1ccc(NC(=S)NC(=O)C2CC2)cc1 | 0.3 | 67.6* | 74.7* | 27.0 | 2.2
COc1ccc(N2C(=O)CC(NCCNc3ccc([N+](=O)[O-])cn3)C2=O)cc1 (stereo not drawn) | 2.5 | -4.5 | -7.1 | 22.4 | 2.5
Cc1nn(CCC(=O)NNC(=S)NCC(C)C)c(C)c1Br | 0.3 | 0.8 | 12.8 | 1.2 | 0.6
O=C(CN(Cc1ccccc1F)S(=O)(=O)c1ccc(Cl)cc1)NCCCO | 0.5 | 5.8 | -6.2 | 1.3 | -0.5
Clc1ccccc1OCCCCn1ccnc1 | 0.0 | 6.1 | 100.0* | 1.2 | 0.7
COc1cc2c(cc1OC)CC(=O)NC=C2 | 0.2 | 4.2 | -0.6 | 2.4 | -0.2
O=C(Nc1nccs1)c1ccc(NC(=O)C2CC=CCC2C(=O)O)cc1 (stereo not drawn) | 0.1 | -2.2 | -6.8 | 0.7 | 6.8
COc1cccc(N2CCN(Cc3nnnn3C3CCCCC3)CC2)c1 | 1.2 | 7.7 | -6.5 | 3.3 | 1.1
CCN(CC)c1ccc(N=Cc2ccc(N(CC)CC)cc2O)cc1 | 3.2 | 27.3 | 99.8* | 4.7 | -0.3
N#C/C(=N\Nc1ccccc1)C(=N)N1CCCCC1 | 0.2 | 4.5 | 89.8* | 2.5 | 0.3
CCCc1cc(=O)[nH]c(SCC(=O)c2ccc3c(c2)OCCO3)n1 | 0.3 | -21.2 | 60.9* | 40.5 | 1.9
Cc1ccccc1NC(=S)NCCSc1ccc(Cl)cc1 | 0.5 | 79.7* | 16.0 | 13.0 | 1.3
SMILES | ABCB1 inh | WT yeast gro inh | Lmaj promast | ABCG2 inh | RAM network inh
CC1=NOC(=O)/C1=C\c1ccc(-c2cc(Cl)ccc2Cl)o1 | -0.5 | 54.2 | 99.1* | -1.2 | 3.4
COc1cccc(N=C2SC(C(=O)Nc3ccccc3F)CC(=O)N2C)c1 (stereo not drawn) | 1.1 | 1.2 | 20.5 | 4.8 | 5.0
Cc1ccc(NC(=O)COC(=O)c2ccc(OCc3c(C)noc3C)cc2)cc1S(=O)(=O)N1CCOCC1 | 0.1 | -10.8 | -7.8 | 24.3 | 11.1*
CCN1CCN(CCOc2ccccc2-c2ccccc2)CC1 | 0.9 | 0.4 | 91.3* | 1.1 | -1.9
COc1ccc(OCCC(=O)NCc2ccccc2)cc1 | 0.3 | 1.0 | -4.3 | 0.8 | -1.2
Fc1cccc(CN2CCN(Cc3nc(CCc4ccccc4)no3)CC2)c1 | 2.6 | -0.6 | 79.1* | 2.5 | 1.3
CN1N=C(c2ccc(Cl)cc2)CC(c2ccc(Cl)cc2)C1=O (stereo not drawn) | 1.1 | 65.0* | 29.8 | 1.7 | 1.6
CNc1ccc(Br)cc(C(=O)/C=C/c2ccc(OC)cc2)c1=O | -1.3 | 1.9 | 18.1 | -3.1 | 1.8
O=C(O)c1ccccc1C(=O)Nc1ccc(Oc2cccc3ccccc23)cc1 | -0.2 | -22.4 | -5.8 | -5.3 | 3.6
COCCNC(=O)CCn1c(=O)oc2ccccc21 | 0.7 | 49.9 | 69.8* | 7.8 | 2.1
CN=C1S/C(=C\c2cc(C)n(-c3ccccc3F)c2C)C(=O)N1C | 1.7 | 73.0* | 62.2* | 27.7 | 0.0
O=C(Nc1cc([N+](=O)[O-])ccc1Cl)C(Sc1ccccc1)c1ccccc1 (stereo not drawn) | 2.0 | 22.6 | 96.1* | 26.4 | 4.8
Cc1ccc2nc(/C(C#N)=C\c3ccc(Oc4ccc([N+](=O)[O-])cn4)cc3)[nH]c2c1 | -0.7 | 2.3 | 98.6* | -21.6 | 1.7
Cc1cccc(C)c1-n1c(C)cc(/C=N/NC(N)=S)c1C | 0.5 | 53.7 | 96.5* | 3.5 | 1.6
CNc1ccc(Br)cc(C(=O)/C=C/c2ccc3c(c2)OCO3)c1=O | -0.6 | -0.6 | 71.9* | -2.9 | 2.3
Cc1nc2ccccc2c(=O)n1/N=C/c1ccccn1 | 0.5 | -10.3 | -9.6 | 7.8 | 0.8
CCN1CCN(C(=O)c2ccc3c(c2)c(C)c(C)n3Cc2ccccc2)CC1 | 3.4 | -11.2 | 8.9 | 1.3 | 0.2
Cc1ccc(NC(=O)c2ccc3nc[nH]c3c2)cc1C | 0.5 | -8.3 | -3.1 | 7.4 | 1.0
CCN(c1ccccc1)S(=O)(=O)c1ccc(Oc2ccc(-n3ccnc3)cc2)nc1 | 1.2 | 15.0 | 76.0* | 1.5 | 1.2
COc1ccc(S(=O)(=O)N2CCN(C3CCN(Cc4ccccc4)CC3)CC2)cc1 | 0.0 | -2.9 | 94.1* | 0.0 | 1.7
Cc1cc(C(=O)CSc2nnc(-c3ccc(Cl)cc3)n2CC2CCCO2)c(C)n1C (stereo not drawn) | 1.2 | 67.5* | -1.5 | 9.8 | 2.6
CC1CCc2nc(NC(=O)CN3CCN(c4ccc(F)cc4)CC3)sc2C1 (stereo not drawn) | 2.2 | 67.1* | 42.2 | 6.7 | 0.4
O=C(COC(=O)CNC(=O)c1sc2ccccc2c1Cl)Nc1c(Cl)cc(Cl)cc1Cl | -0.1 | -0.2 | -4.8 | 2.0 | 2.5
Fc1ccccc1OCCCCCN1CCCC1 | 0.3 | 12.6 | 71.5* | 1.6 | 0.4
CC(C(=O)NC(=O)NC1CCCCC1)N1CCN(C(c2ccccc2)c2ccccc2)CC1 (stereo not drawn) | 2.6 | 72.8* | 39.2 | 2.2 | 0.4
